Laboratory results: ChEMBL document CHEMBL3868590, “Quambalarine B, a Secondary Metabolite from Quambalaria cyanescens with Potential Anticancer Properties” (J Nat Prod, 2016)
Active and inactive are the calls of the source. No cut-off for these calls is given here.

Key:
Jurkat [1] = assay: Cytostatic activity against eFluor670-labelled human Jurkat cells assessed as live cells at 2 umol/L measured on day 4 by Hoechst-33258 staining-based FACS analysis (reference value: 97.3%); type: functional
Jurkat [2] = assay: Cytostatic activity against eFluor670-labelled human Jurkat cells assessed as live cells at 2 umol/L measured on day 3 by Hoechst-33258 staining-based FACS analysis (reference value: 98.3%); type: functional
NALM-6 [3] = assay: Cytostatic activity against eFluor670-labelled human NALM6 cells assessed as live cells at 2 umol/L measured on day 5 by Hoechst-33258 staining-based FACS analysis (reference value: 98.6%); type: functional
REH [4] = assay: Cytostatic activity against eFluor670-labelled human REH cells assessed as live cells at 2 umol/L measured on day 5 by Hoechst-33258 staining-based FACS analysis (reference value: 85.6%); type: functional
REH [5] = assay: Inhibition of P70S6K in human REH cells assessed as decrease in C-MYC expression measured after 24 hrs by immunoblot analysis; type: cell-based
Outline: (§1)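 Cells prepared as for RT-qPCR (7.5 × 10^5 cells/mL). Treated either with the line-specific EC50 concentration over a time course, or 24 h with graded concentrations up to that EC50. Cells washed with phosphatase inhibitors and lysed in RIPA; 40 μg protein per lane on SDS-PAGE, then nitrocellulose. Immunoblotted for C-MYC, P70S6K, p-P70S6K (Ser424) and actin.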

[6] = Downregulation of P70S6K protein expression in human Jurkat cells up to 20 umol/L measured after 24 hrs by immunoblot analysis; type: functional, cell-based; outline: as §1
[7] = biological target: Myc proto-oncogene protein (Homo sapiens) (UniProt P01106); assay: Inhibition of C-MYC in human Jurkat cells assessed as decrease in PKM2 level at EC50 measured after 24 hrs by RT-qPCR analysis; type: cell-based
REH [8] = assay: Cytostatic activity against human REH cells assessed as population doubling level at 2 umol/L after 6 days by Burker counting chamber (reference value: 3.55); type: functional
Outline: (§2)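 Cells were seeded at 2.5 × 10^5 cells/mL in DMSO-containing medium, with or without 2 μmol/L compound. Cells were counted daily in a Bürker chamber. PDL was calculated as log(Nf/N0)/log 2 over 6 days. Values are mean ± SD of three experiments, compared with DMSO controls.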

Jurkat [9] = assay: Decrease in C-MYC mRNA level in human Jurkat cells at EC50 measured after 24 hrs by RT-qPCR analysis; type: functional, cell-based
NALM-6 [10] = assay: Cytostatic activity against human NALM6 cells at 2 umol/L measured after 4 to 5 days using Burker counting chamber; type: functional, cell-based; outline: as §2
[11] = Cytotoxicity against PHA/LPS-stimulated CD3-positive T-lymphocytes in eFluor670-labeled human PBMC assessed as division index at 2 umol/L administered post 18 hrs of PHA/LPS-stimulation measured after 72 hrs by Hoechst-33258 staining-based FACS analysis (reference value: 0.381); type: toxicity; settings: t-cell, 2 µM
REH [12] = assay: Cytostatic activity against eFluor670-labelled human REH cells assessed as live cells at 2 umol/L measured immediately after compound addition by Hoechst-33258 staining-based FACS analysis (reference value: 44.1%); type: functional
Jurkat [13] = assay: Cytostatic activity against eFluor670-labelled human Jurkat cells assessed as live cells at 2 umol/L measured on day 1 by Hoechst-33258 staining-based FACS analysis (reference value: 98.2%); type: functional
REH [14] = assay: Inhibition of P70S6K in human REH cells assessed as decrease in phosphorylated P70S6K expression measured after 24 hrs by immunoblot analysis; type: cell-based; outline: as §1
[15] = Cytotoxicity against human PBMC assessed as reduction in viable cells measured after 24 hrs by Hoechst-33258 staining-based FACS analysis; type: toxicity, cell-based
Outline: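 Human PBMC isolated on a Ficoll-Paque gradient, seeded at 1 × 10^5 cells/well in RPMI1640. Exposed 24 h to a compound concentration range; medium and DMSO negative controls. Cells stained with Hoechst 33258 and read by flow cytometry; live-cell percentage from Hoechst-negative singlets. EC50 by five-parameter nonlinear regression.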

REH [16] = assay: Cytostatic activity against human REH cells at 2 umol/L measured after 2 to 3 days using Burker counting chamber; type: functional, cell-based; outline: as §2
REH [17] = assay: Cytostatic activity against eFluor670-labelled human REH cells assessed as live cells at 2 umol/L measured on day 4 by Hoechst-33258 staining-based FACS analysis (reference value: 88%); type: functional
NALM-6 [18] = assay: Cytostatic activity against eFluor670-labelled human NALM6 cells assessed as live cells at 2 umol/L measured on day 4 by Hoechst-33258 staining-based FACS analysis (reference value: 98.6%); type: functional
[19] = Cytotoxicity against CD14+ monocytes in human PBMC population assessed as reduction in viable cells measured after 24 hrs by Hoechst-33258 staining-based FACS analysis; type: toxicity, cell-based, Monocyte
Outline: (§3)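 PBMC were isolated from blood on a Ficoll-Paque gradient and seeded at 1 × 10^5 cells/well in 400 μL RPMI1640. Cells were exposed to a range of compound concentrations for 24 h. Viable CD3+, CD14+ and CD20+ populations were measured as Hoechst 33258-negative singlets by flow cytometry. EC50 was obtained by five-parameter nonlinear regression.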

Jurkat [20] = assay: Cytostatic activity against eFluor670-labelled human Jurkat cells assessed as live cells at 2 umol/L measured immediately after compound addition by Hoechst-33258 staining-based FACS analysis (reference value: 98.2%); type: functional
[21] = Cytotoxicity against PHA/LPS-stimulated CD3-positive T-lymphocytes in eFluor-670-labeled human PBMC assessed as proliferation index at 2 umol/L administered post 18 hrs of PHA/LPS-stimulation measured after 72 hrs by Hoechst-33258 staining-based FACS analysis (reference value: 1.58); type: toxicity; settings: t-cell, 2 µM
Outline: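 PBMC were labelled with 1 μmol/L CPD, stimulated with PHA (5 μg/mL) plus LPS (1 μg/mL), and seeded at 3 × 10^5 cells/well in 300 μL. Compound was added after 18 h and left for 72 h. Cells were stained with anti-CD3. Unstimulated cells set the CPD+ gate. Proliferation index, division index and % divided were calculated for CPD+CD3+ Hoechst-negative cells.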

[22] = Downregulation of P70S6K protein expression in human NALM6 cells at EC50 measured after 24 hrs by immunoblot analysis; type: functional, cell-based; settings: NALM-6; outline: as §1
REH [23] = assay: Inhibition of P70S6K in human REH cells assessed as decrease in phosphorylated P70S6K expression at EC50 by immunoblot analysis; type: cell-based; settings: TDE = time-dependent effect; outline: as §1
[24] = Cytotoxicity against CD14+ monocytes in human PBMC population assessed as viable cells at 100 umol/L measured after 24 hrs by Hoechst-33258 staining-based FACS analysis (reference value: 13.8%); type: toxicity, cell-based, Monocyte; settings: read-out: Activity; outline: as §3
REH [25] = assay: Cytostatic activity against eFluor670-labelled human REH cells assessed as live cells at 2 umol/L measured on day 3 by Hoechst-33258 staining-based FACS analysis (reference value: 90.2%); type: functional
NALM-6 [26] = assay: Cytostatic activity against eFluor670-labelled human NALM6 cells assessed as live cells at 2 umol/L measured on day 1 by Hoechst-33258 staining-based FACS analysis (reference value: 95.5%); type: functional
[27] = biological target: Myc proto-oncogene protein (Homo sapiens) (UniProt P01106); assay: Inhibition of C-MYC in human REH cells assessed as decrease in PKM2 level at EC50 measured after 24 hrs by RT-qPCR analysis; type: cell-based

Chain of Myc proto-oncogene protein (Homo sapiens) (P01106 whole entry): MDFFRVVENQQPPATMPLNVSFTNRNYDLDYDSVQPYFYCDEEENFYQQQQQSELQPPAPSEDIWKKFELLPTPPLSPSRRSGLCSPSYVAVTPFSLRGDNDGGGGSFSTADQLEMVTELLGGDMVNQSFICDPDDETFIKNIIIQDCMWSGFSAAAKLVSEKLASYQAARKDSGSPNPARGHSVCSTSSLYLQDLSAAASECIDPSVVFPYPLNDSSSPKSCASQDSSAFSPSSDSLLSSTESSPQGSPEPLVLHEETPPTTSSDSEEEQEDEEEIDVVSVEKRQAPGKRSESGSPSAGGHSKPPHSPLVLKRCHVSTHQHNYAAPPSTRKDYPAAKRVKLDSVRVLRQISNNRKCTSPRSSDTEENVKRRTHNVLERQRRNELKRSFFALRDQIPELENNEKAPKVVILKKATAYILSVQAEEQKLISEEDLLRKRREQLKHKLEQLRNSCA

## CCCCCC(=O)C1=C(O)C(=O)c2c(O)c(O)cc(O)c2C1=O
Jurkat [1]
  Activity: 39.5%
Jurkat [2]
  Activity: 69.2%
NALM-6 [3]
  Activity: 50.1%
REH [4]
  Activity: 4.17%
REH [5]
  inhibition: Dose-dependent effect
[6]
  inhibition: Active
[7]
  inhibition: Active
REH [8]
  Activity: 1.32
Jurkat [9]
  Activity: Active
NALM-6 [10]
  Activity: Active
[11]
  Activity_index: 0.196
REH [12]
  Activity: 44.1%
Jurkat [13]
  Activity: 88.4%
REH [14]
  inhibition: Dose-dependent effect
[15]
  EC50 at 24 h: 56.1 µM
REH [16]
  Activity: Active
REH [17]
  Activity: 6.9%
NALM-6 [18]
  Activity: 96.7%
[19]
  EC50 at 24 h: 15.1 µM
Jurkat [20]
  Activity: 98.2%
[21]
  Activity_index: 1.23
[22]
  Activity: Active
REH [23]
  inhibition: Tde
[24]
  viability at 24 h, 100 µM: 0.21%
REH [25]
  Activity: 15.8%
NALM-6 [26]
  Activity: 95.2%
[27]
  inhibition: Active
